Data as given in ChEMBL document CHEMBL3785067, “Synthesis and evaluation of 4-hydroxyl aurone derivatives as multifunctional agents for the treatment of Alzheimer's disease” (Bioorg Med Chem, 2016).

Key:
[1] = molecular target: T1, Amyloid-beta precursor protein (Homo sapiens, UniProt P05067); test: Inhibition of Cu2+-induced amyloid beta (1 to 42) (unknown origin) aggregation at 25 uM after 24 hrs by thioflavin-T fluorescence method
Summary of the method: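 Aβ1-42 (25 µM final) mixed with Cu2+ (25 µM final) in HEPES (20 mM, pH 6.60, 150 mM NaCl), with or without compound (25 µM final), and incubated at 37 °C for 24 h. 5 µM ThT in glycine-NaOH pH 8.50 then added and fluorescence read at ex 446/em 490 nm. Percent inhibition calculated from background-subtracted signal. Run in triplicate.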

[2] = molecular target: T1, Amyloid-beta precursor protein; test: Inhibition of self-induced amyloid beta (1 to 42) (unknown origin) aggregation at 25 uM after 24 hrs by thioflavin-T fluorescence method
Summary of the method: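 HFIP-pretreated Aβ1-42 (25 µM final) incubated with compound (25 µM final) in 50 mM phosphate buffer pH 7.40 at 37 °C for 24 h. ThT (5 µM in 50 mM glycine-NaOH, pH 8.5) then added and fluorescence read at ex 446/em 490 nm. Background-subtracted inhibition = (1−IFi/IFc)×100. Run in triplicate.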

[3] = molecular target: T2, Amine oxidase [flavin-containing] A (Homo sapiens, UniProt P21397); test: Inhibition of human recombinant MAO-A at 10 uM using kynuramine as substrate after 30 mins by fluorescence spectrophotometry; details: 0.5 h
T2 sequence (P21397 whole entry): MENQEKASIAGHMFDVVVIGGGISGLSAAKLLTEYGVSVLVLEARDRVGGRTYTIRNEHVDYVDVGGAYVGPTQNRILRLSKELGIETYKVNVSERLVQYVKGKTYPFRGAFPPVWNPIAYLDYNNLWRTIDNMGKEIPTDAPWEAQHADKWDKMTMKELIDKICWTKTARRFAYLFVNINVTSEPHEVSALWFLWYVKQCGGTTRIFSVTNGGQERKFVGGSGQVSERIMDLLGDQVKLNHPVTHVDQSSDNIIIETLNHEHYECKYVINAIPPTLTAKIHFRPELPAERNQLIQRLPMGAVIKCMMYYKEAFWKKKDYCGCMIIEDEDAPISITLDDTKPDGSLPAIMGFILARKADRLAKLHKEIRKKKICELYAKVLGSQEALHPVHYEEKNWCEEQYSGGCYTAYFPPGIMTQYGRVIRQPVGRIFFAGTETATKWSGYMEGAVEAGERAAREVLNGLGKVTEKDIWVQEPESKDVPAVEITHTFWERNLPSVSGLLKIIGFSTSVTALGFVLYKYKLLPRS
Summary of the method: (§1)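 Recombinant human MAO-A or MAO-B (7.5 µg/mL) in 100 mM potassium phosphate with 20.2 mM KCl, pH 7.40. Kynuramine substrate at 45 µM (MAO-A) or 30 µM (MAO-B); DMSO below 4%. Incubated 37 °C for 30 min, stopped with 2N NaOH. 4-Hydroxyquinoline fluorescence read at ex 310/em 400 nm against a calibration curve. Single-concentration screen at 10 µM, in triplicate.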

Homo sapiens = species on record: Homo sapiens; test: Selectivity ratio of IC50 for human recombinant MAO-A to IC50 for human recombinant MAO-B
[4] = Antioxidant activity assessed as AAPH free radical scavenging activity measured as trolox equivalent at 5 uM preincubated for 15 mins followed by AAPH addition measured every min for 90 mins by fluorescence assay; assay type: physicochemical; details: 1.5 h
Summary of the method: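 ORAC-FL in 75 mM phosphate buffer pH 7.40. Sample plus fluorescein (150 nM final) pre-incubated 15 min at 37 °C, then AAPH added (12 mM final). Fluorescence read every minute for 90 min (ex 485/em 535 nm). Net AUC (blank-subtracted) converted to Trolox equivalents using a Trolox standard curve (1-8 µM). Samples tested at 1-10 µM, in duplicate, with at least three independent assays.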

[5] = molecular target: T3, Amine oxidase [flavin-containing] B (Homo sapiens, UniProt P27338); test: Inhibition of human recombinant MAO-B using kynuramine as substrate after 30 mins by fluorescence spectrophotometry
T3 sequence (P27338 whole entry): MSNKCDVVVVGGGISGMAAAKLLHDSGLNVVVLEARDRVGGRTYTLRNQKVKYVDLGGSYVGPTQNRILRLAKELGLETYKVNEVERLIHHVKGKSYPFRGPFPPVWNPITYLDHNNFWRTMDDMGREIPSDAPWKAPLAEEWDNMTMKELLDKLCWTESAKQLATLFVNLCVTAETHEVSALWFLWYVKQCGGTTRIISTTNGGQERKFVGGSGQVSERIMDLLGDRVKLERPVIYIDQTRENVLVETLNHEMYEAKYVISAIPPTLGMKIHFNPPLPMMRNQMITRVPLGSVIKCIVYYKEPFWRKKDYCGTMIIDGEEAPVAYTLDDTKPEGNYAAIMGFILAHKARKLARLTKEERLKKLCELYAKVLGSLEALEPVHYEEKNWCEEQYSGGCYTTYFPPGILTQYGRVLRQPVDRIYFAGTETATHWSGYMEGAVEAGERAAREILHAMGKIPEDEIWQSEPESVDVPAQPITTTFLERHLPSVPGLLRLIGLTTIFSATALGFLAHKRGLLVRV

[6] = molecular target: T2, Amine oxidase [flavin-containing] A; test: Inhibition of human recombinant MAO-A using kynuramine as substrate after 30 mins by fluorescence spectrophotometry
[7] = Metal chelating activity assessed as compound-iron complex formation at 37.5 uM after 30 mins by UV-visual spectrometry; assay type: physicochemical; details: 0.5 h
Summary of the method: (§2)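 UV absorption spectra (200-600 nm) recorded for compound alone or with CuCl2, ZnCl2, AlCl3 or FeSO4 after 30 min incubation at room temperature.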

[8] = Metal chelating activity assessed as compound-zinc complex formation at 37.5 uM after 30 mins by UV-visual spectrometry; assay type: physicochemical; details: 0.5 h; summary of the method: as §2
[9] = Metal chelating activity assessed as mole fraction of compound required to show 1:1 stoichiometry for Cu2+-compound complex at 37.5 uM after 30 mins by UV-visual spectrometry; assay type: physicochemical; details: 0.5 h
Summary of the method: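 Molar-ratio titration of compound in methanol (37.5 µM final) with CuCl2 (3.75-150 µM final). UV spectra corrected by subtracting CuCl2 and compound at matching concentrations. Absorbance at 498 or 488 nm plotted against mole fraction; stoichiometry taken from the intersection of the fitted lines.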

[10] = Permeability of the compound at 100 ug/ml after 18 hrs by PAMPA-BBB assay
[11] = Metal chelating activity assessed as compound-copper complex formation at 37.5 uM after 30 mins by UV-visual spectrometry; assay type: physicochemical; details: 0.5 h; summary of the method: as §2
[12] = Metal chelating activity assessed as compound-aluminium complex formation at 37.5 uM after 30 mins by UV-visual spectrometry; assay type: physicochemical; details: 0.5 h; summary of the method: as §2
[13] = molecular target: T3, Amine oxidase [flavin-containing] B; test: Inhibition of human recombinant MAO-B at 10 uM using kynuramine as substrate after 30 mins by fluorescence spectrophotometry; details: 0.5 h; summary of the method: as §1
[14] = molecular target: T1, Amyloid-beta precursor protein; test: Displacement of [125I]-2-[(4-Aminophenyl)methylene]-5-iodo-3(2H)-benzofuranone from amyloid beta (1 to 42) (unknown origin) after 3 hrs by gamma counting method

T1 sequence (P05067 whole entry): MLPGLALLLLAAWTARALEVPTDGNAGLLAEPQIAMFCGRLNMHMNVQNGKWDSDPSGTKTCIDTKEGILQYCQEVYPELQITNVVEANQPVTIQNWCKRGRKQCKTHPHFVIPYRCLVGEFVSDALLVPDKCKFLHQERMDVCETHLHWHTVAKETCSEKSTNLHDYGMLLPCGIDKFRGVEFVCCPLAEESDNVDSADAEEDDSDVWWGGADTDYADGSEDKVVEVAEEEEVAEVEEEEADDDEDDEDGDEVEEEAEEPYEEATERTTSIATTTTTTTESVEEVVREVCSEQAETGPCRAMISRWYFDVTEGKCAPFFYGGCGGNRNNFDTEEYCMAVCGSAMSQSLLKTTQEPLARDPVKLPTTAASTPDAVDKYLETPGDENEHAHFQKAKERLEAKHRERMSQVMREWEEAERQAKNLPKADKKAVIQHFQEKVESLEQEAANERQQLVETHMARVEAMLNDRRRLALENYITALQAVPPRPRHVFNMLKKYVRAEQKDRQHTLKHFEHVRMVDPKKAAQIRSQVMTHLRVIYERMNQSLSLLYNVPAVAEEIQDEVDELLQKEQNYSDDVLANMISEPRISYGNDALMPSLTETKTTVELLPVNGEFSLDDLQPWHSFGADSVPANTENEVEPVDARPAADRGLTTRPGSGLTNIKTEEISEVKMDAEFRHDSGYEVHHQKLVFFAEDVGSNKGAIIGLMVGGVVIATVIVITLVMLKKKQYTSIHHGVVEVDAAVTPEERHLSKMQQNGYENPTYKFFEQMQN

Compound	inhibition [1]	inhibition [2]	inhibition at 10 µM [3]	Ratio IC50 (Homo sapiens)	Activity [4]	IC50 [5]	IC50 [6]	Activity [7]	Activity [8]	Activity [9]	Papp at 18 h, 100 ug/ml [10]	Activity [11]	Activity [12]	inhibition at 10 µM [13]	Ki [14]
CCN(CC)c1ccc(/C=C2\Oc3cc(O)cc(O)c3C2=O)cc1	88.9%	91.7%	–	0.344	2.04 equiv	0.334 µM	0.115 µM	–	–	–	–	–	–	–	–
O=C1/C(=C/c2ccc(N3CCCCC3)cc2)Oc2cc(O)cc(O)c21	84%	99.2%	–	0.69	1.9 equiv	0.393 µM	0.271 µM	Not Active	Active	0.95 molar ratio	6.68 ×10⁻⁶ cm/s	Active	Active	–	–
CN(C)c1ccccc1/C=C1\Oc2cc(O)cc(O)c2C1=O	90.1%	98.2%	13.5%	–	2.91 equiv	–	–	–	–	–	–	–	–	0.88%	–
O=C1/C(=C/c2ccc(N3CCOCC3)cc2)Oc2cc(O)cc(O)c21	50.1%	80.7%	–	3.18	2.5 equiv	0.34 µM	1.08 µM	–	–	–	–	–	–	–	–
CN(C)c1ccc(CC2Oc3cc(O)cc(O)c3C2=O)cc1 (stereo not drawn)	40.5%	42.7%	23.5%	–	3.07 equiv	–	–	–	–	–	–	–	–	27.2%	–
CN(C)c1ccc(/C=C2\Oc3ccc([125I])cc3C2=O)cc1	–	–	–	–	–	–	–	–	–	–	–	–	–	–	0.00682 µM
COc1cc(O)c2c(c1)O/C(=C\c1ccc(N3CCCCC3)cc1)C2=O	46%	40.3%	18.3%	> 44.2	1 equiv	0.226 µM	–	Not Active	Active	1.11 molar ratio	7.24 ×10⁻⁶ cm/s	Active	Active	–	–
O=C1/C(=C/c2ccc(N3CCCC3)cc2)Oc2cc(O)cc(O)c21	84.8%	99.8%	–	1.17	1.56 equiv	0.391 µM	0.457 µM	–	–	–	–	–	–	–	–
COc1cc(O)c2c(c1)O/C(=C\c1ccc(N(C)C)cc1)C2=O	75.7%	53.7%	20.7%	> 14.2	1.62 equiv	0.703 µM	–	–	–	–	–	–	–	–	–
CN(C)c1ccc(/C=C2\Oc3cc(N(C)C)cc(O)c3C2=O)cc1	71.6%	22.3%	16.8%	–	2.43 equiv	–	–	–	–	–	–	–	–	13.5%	–

More lines, now with the values ahead:

inhibition [1]	inhibition [2]	inhibition at 10 µM [3]	Ratio IC50 (Homo sapiens)	Activity [4]	IC50 [5]	IC50 [6]	Activity [7]	Activity [8]	Activity [9]	Papp at 18 h, 100 ug/ml [10]	Activity [11]	Activity [12]	inhibition at 10 µM [13]	Ki [14]	Compound
47.5%	44.1%	18.4%	> 6.67	1.66 equiv	1.5 µM	–	–	–	–	–	–	–	–	–	COc1cc(O)c2c(c1)O/C(=C\c1ccc(N3CCOCC3)cc1)C2=O
61.4%	97.4%	–	0.039	2.9 equiv	5.94 µM	0.233 µM	–	–	–	–	–	–	–	–	CN(C)c1ccc(/C=C2\Oc3cc(O)cc(O)c3C2=O)cc1
52%	77.7%	15.8%	> 0.926	2.5 equiv	10.8 µM	–	–	–	–	–	–	–	–	–	CN1CCN(c2ccc(/C=C3\Oc4cc(O)cc(O)c4C3=O)cc2)CC1
86.6%	95.3%	–	0.035	1.97 equiv	0.808 µM	0.0279 µM	–	–	–	–	–	–	–	–	CCN(C)c1ccc(/C=C2\Oc3cc(O)cc(O)c3C2=O)cc1
20.9%	38%	13.9%	–	3.56 equiv	–	–	–	–	–	–	–	–	8.7%	–	O=C1c2c(O)cc(O)cc2OC1Cc1ccc(N2CCOCC2)cc1 (stereo not drawn)
